Results as given in ChEMBL document CHEMBL2203173 (J Med Chem, 2012).
Active and inactive are the calls of the source. The rule behind the calls is not given here.

Tests used:
DMS-53 [1] = assay: Antitumor activity against human DMS53 cells xenografted in BALB/c nu/nu mouse assessed as reduction in tumor weight at 4 mg/kg, iv administered for 5 days a week measured after 21 days (reference value: 0.830.11 g); assay type: functional, organism-based; parameters: dose 4 mg/kg
Procedure, shortened: (§1)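 Nude mice bearing DMS-53 xenografts began dosing once tumors reached 100 mm3. Agents given iv by tail vein 5 days/week in vehicle of 30% propylene glycol/saline, with vehicle controls. Net tumor volume followed for 21 days. Mice sacrificed on day 21 and tumors excised and wet-weighed.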

DMS-53 [2] = assay: Antitumor activity against human DMS53 cell xenografted BALB/c nu/nu mouse assessed as reduction in tumor volume at 10 mg/kg, po administered for 3 times a week measured after 20 days (reference value: 997 155 mm'3); assay type: functional, organism-based; parameters: dose 10 mg/kg
Procedure, shortened: (§2)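 DMS-53 xenograft nude mice gavaged 3 times/week with agent in 30% propylene glycol/saline or with vehicle alone. Net tumor volume followed for 20 days; the study ended when control tumors neared the 1000 mm3 ethical limit. Tumors excised and wet-weighed on day 20. n = 6–11 mice/condition, mean ± SD.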

DMS-53 [3] = assay: Antitumor activity against human DMS53 cells xenografted in BALB/c nu/nu mouse assessed as reduction of tumor volume at 8 mg/kg, iv administered for 5 days a week measured after 21 days (RVb = 922 94 mm'3); assay type: functional, organism-based; parameters: dose 8 mg/kg; procedure, shortened: as §1
DMS-53 [4] = assay: Antitumor activity against human DMS53 cells xenografted in BALB/c nu/nu mouse assessed as reduction in tumor weight at 8 mg/kg, iv administered for 5 days per week measured after 21 days (reference value: 0.830.11 g); assay type: functional, organism-based; parameters: dose 8 mg/kg; procedure, shortened: as §1
DMS-53 [5] = assay: Antitumor activity against human DMS53 cells xenografted in BALB/c nu/nu mouse assessed as reduction of tumor volume at 4 mg/kg, iv administered for 5 days a week measured after 21 days (RVb = 922 94 mm'3); assay type: functional, organism-based; parameters: dose 4 mg/kg; procedure, shortened: as §1
DMS-53 [6] = assay: Antitumor activity against human DMS53 cell xenografted BALB/c nu/nu mouse assessed as reduction in tumor volume at 20 mg/kg, po administered for 3 times a week measured after 20 days (reference value: 997 155 mm'3); assay type: functional, organism-based; parameters: dose 20 mg/kg; procedure, shortened: as §2
SK-N-MC [7] = assay: Antiproliferative activity at human SK-N-MC cells after 72 hrs by MTT assay; assay type: functional, cell-based
A549 [8] = assay: Ratio of compound IC50 to DFO IC50 for human A549 cells; assay type: functional
Procedure, shortened: (§3)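 A549 human non-small cell lung carcinoma cells were exposed to agents for 72 h. IC50 is the concentration that inhibits cell growth to 50% of the untreated control. Values are mean ± SD of three experiments. The ratio is the compound IC50 divided by the IC50 of the reference chelator (DFO or NIH) from the same assay.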

A549 [9] = assay: Ratio of compound IC50 to NIH IC50 for human A549 cells; assay type: functional; procedure, shortened: as §3
DMS-53 [10] = assay: Antiproliferative activity at human DMS53 cells after 72 hrs by MTT assay; assay type: functional, cell-based; conditions: dms-53
A549 [11] = assay: Antiproliferative activity at human A549 cells after 72 hrs by MTT assay; assay type: functional, cell-based; conditions: a549
SK-N-MC [12] = assay: Inhibition to 59Fe uptake from 59Fe-transferrin in human SK-N-MC cells at 25 uM after 3 hrs relative to Dp4eT

For `CN(C(=S)NN=C(c1ccccn1)c1ccccn1)C1CCCCC1`, the Activity (DMS-53 [1]) was “Active”, the Activity (DMS-53 [2]) was “Active” and the Activity (DMS-53 [3]) was “Active”. The Activity (DMS-53 [4]) was “Active”, the Activity (DMS-53 [5]) was “Active” and the Activity (DMS-53 [6]) was “Active”.
`CN(C(=S)NN=C(c1ccccn1)c1ccccn1)c1ccccc1` showed an IC50 (SK-N-MC [7]) of 6 nM.
`CCN(C)C(=S)NN=C(c1ccccn1)c1ccccn1` was tested, and the “Ratio IC50” value (A549 [8]) was 137, the “Ratio IC50” value (A549 [9]) was 137 and the IC50 (SK-N-MC [7]) was 4 nM. It also gave an IC50 (DMS-53 [10]) of 8 nM and an IC50 (A549 [11]) of 10 nM.
`CCN(CC)C(=S)NN=C(c1ccccn1)c1ccccn1` was tested, and the IC50 (SK-N-MC [7]) was 5 nM and the Ratio (SK-N-MC [12]) was 2.
